Source: PubChem (several laboratories)
proCasp3 act – activators of human procaspase-3 D3A mutant, primary screen, biochemical, absorbance, PC-3 D3A mutant, single concentration; recombinant procaspase-3 D3A, Ac-DEVD-pNA absorbance 405 nm; activation, % at 8.5 µM; AID 463141, 2010; actives 0.11% (n = 330,000);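 active means activation above the mean of all tested compounds plus 3 SD, cut at about 21% in these data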;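 further: 0% = DMSO alone and 100% = DMSO wells spiked with extra 5 µM PC-3 D3A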
Target sequence (P42574 whole entry D9A/D28A/D175A): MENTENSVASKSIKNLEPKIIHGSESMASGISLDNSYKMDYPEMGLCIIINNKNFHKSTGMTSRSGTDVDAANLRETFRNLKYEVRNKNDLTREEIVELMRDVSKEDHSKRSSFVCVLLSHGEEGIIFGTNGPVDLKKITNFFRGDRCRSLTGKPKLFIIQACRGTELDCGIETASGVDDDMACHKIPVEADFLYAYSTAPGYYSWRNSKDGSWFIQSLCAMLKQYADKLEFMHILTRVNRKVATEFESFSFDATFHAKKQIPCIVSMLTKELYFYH
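Compound: 8.5 µM single point, 0.8% DMSO / Material: Autoprocessing-dead procaspase-3 D3A mutant enzyme / Timing: 1 h preincubation plus 2 h reaction at 25 °C / Medium: Zinc-free HEPES/NaCl buffer with 0.01% Triton X-100 at pH 7.4 / Technique: 405 nm absorbance of p-nitroaniline, reads at 0 and 120 min / Repeats: one well per compound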
proKLK7 act – proKLK7 zymogen activators, primary screen, biochemical, fluorescence intensity | activation, % at 7 µM | purified proKLK7, EDANS-DABCYL substrate fluorescence; 100% is mature enzyme control, 0% vehicle | Kallikrein-7 (Homo sapiens), P49862 | AID 652039, 2013 | actives 0.9% (n = 370,000);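 active means activation above the mean of all tested compounds plus 3 SD, computed per campaign excluding outliers beyond control limits, cut at about 13% in these data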
Target sequence (P49862 whole entry, looked up): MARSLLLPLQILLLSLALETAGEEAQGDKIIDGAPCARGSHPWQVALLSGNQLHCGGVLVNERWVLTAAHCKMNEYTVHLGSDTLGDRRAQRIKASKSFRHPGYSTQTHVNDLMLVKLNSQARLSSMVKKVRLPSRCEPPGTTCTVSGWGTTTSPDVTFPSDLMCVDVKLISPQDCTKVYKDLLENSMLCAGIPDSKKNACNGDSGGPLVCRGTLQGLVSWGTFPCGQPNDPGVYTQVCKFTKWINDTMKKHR
procasp7 counter – procaspase-7 activators, primary screen, counter-screen for procaspase-3 activator project, biochemical, absorbance, HTS, human. recombinant procaspase-7, Ac-DEVD-pNA absorbance 405 nm; D23A/D198A/D206A triple mutant, cannot self-cleave; scale: DMSO 0, 5 µM enzyme 100. activation, % at 8.5 µM. AID 463210, 2010. actives 0.093% (n = 330,000). Caspase-7 (Homo sapiens), P55210;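 active means percent activation above the screen-wide mean plus 3 SD, cut at about 25% in these data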
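System: Procaspase-7 triple mutant (PC-7 D3A); measure: % activation from two-timepoint absorbance difference, scaled to controls; times: 1 h compound preincubation, 2 h substrate cleavage, 25 °C; also added: Ac-DEVD-pNA substrate, 400 µM as added; measured by: Epi-absorbance of released pNA at 405 nm, two timepoints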
Neddyl block – inhibitors of cullin neddylation, primary screen, biochemical, TR-FRET, uHTS, NAE and Ubc12; NEDD8-conjugating enzyme Ubc12 (Homo sapiens) + NEDD8-activating enzyme E1 regulatory …; calls only at 25 µM; actives 0.58% (n = 360,000); AID 651699, 2012; in the data active means inhibition above about 36%
proKLK7 act conf – proKLK7 zymogen activators, confirmation, biochemical, fluorescence intensity, triplicate; shares compounds with proKLK7 act; purified proKLK7, EDANS-DABCYL substrate fluorescence; scaled: vehicle 0, mature enzyme 100; activation, % at 7 µM; actives 68% (n = 3,200); AID 686949, 2013;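 active means activation, as change over the incubation, above the mean of all tested compounds plus 3 SD, cut at about 13% in these data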
EDANS-DABCYL int – EDANS-DABCYL substrate optical interference, artefact control for kallikrein-7 zymogen activator project, biochemical, fluorescence intensity, high throughput. no enzyme, 4 h; solvent 0%, active enzyme control 100%. AID 686952, 2013. shares compounds with proKLK7 act. activation, % at 7 µM. actives 80% (n = 3,200);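 active means activation above the all-compound mean plus 3 SD, ignoring values outside control-based bounds, cut at about 4.8% in these data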;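 further: value is the 4 h activation minus the activation read at time zero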
K7 EDANS ctr – optically interferes with EDANS-DABCYL fluorescence, kallikrein-7 activator counter-screen; shares compounds with proKLK7 act; EDANS-DABCYL peptide fluorescence interference, no enzyme; EC50, µM; actives 20% (n = 250); AID 720493;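 active means compounds that raise the fluorescence signal in this interference counterscreen, with EC50 at or below 10 µM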;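 further: intact quenched peptide substrate alone read at 355 nm excitation and 520 nm emission; signal is fluorescence gain from T0 to T4 after four hours at room temperature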
* hit, by the source's call; i = inactive; nt = no result given. Only some compounds are listed: those with a hit (about 1.6% of all), similar ones and a draw of the others.

SMILES	proCasp3 act	proKLK7 act	procasp7 counter	Neddyl block	proKLK7 act conf	EDANS-DABCYL int	others
COc1ccc(CCC(=O)N2CCN(c3ccccc3)CC2)cc1OC	5	0	1	i	nt	nt
CCOC(=O)C1=NN(c2ccccc2)C2C(=O)N(c3ccccc3OC)C(=O)C12 (stereo not given)	2	19*	1	i	3	0
COc1ccc(C2C=C(c3ccc(Br)cc3)Nc3nc(N4C(=O)CCC4=O)nn32)cc1 (stereo not given)	-2	29*	6	i	-81	-73
COc1ccc(C2Nc3ccccc3NC3=C2C(=O)CC(C)(C)C3)cc1OC (stereo not given)	-6	-3	0	i	nt	nt
CCOC(=O)CC[C@@H]1CC[C@]2(CCCN(Cc3ccc(Cl)cc3)C2)O1	nt	0	nt	nt	nt	nt
CCOC(=O)C1=CN(C)C=C(C(=O)OCC)C1c1ccsc1	3	29*	5	nt	-34	-28
Brc1ccc(-c2csc(N3CCc4ccccc4C3)n2)cc1	-1	0	5	i	nt	nt
Cc1cc(=O)oc2c3c(cc(OCC(=O)N[C@@H](C)C(=O)O)c12)OC(C)(C)CC3	nt	64*	nt	nt	62*	73*
COc1ccc(/C=C/C(O)=C2/C(=O)NC3(C)CC2c2ccccc2O3)c(OC)c1OC (stereo not given)	1	15*	-17	i	15*	10*	K7 EDANS ctr=>70
O=C(NCCNC(=O)c1cc(Cl)ccc1Cl)c1ccccn1	-2	-1	-4	i	nt	nt
FC(F)(F)Oc1cccc(Cn2ccc3ccc(-c4ccc5ccn(Cc6ccccc6)c5c4)cc32)c1	nt	-2	nt	nt	nt	nt
COc1ccc2c(c1)C(=O)CC(O)(C(F)F)O2 (stereo not given)	-3	45*	6	nt	40*	33*
O=C1c2ccccc2/C(=C\c2ccc(Br)nc2)N1c1ccccc1	nt	0	nt	nt	nt	nt
c1ccc(-n2ncc3c(NCc4ccccn4)ncnc32)cc1	1	nt	3	i	nt	nt
COc1cc2c3nnc(-c4ccc(F)cc4)c-3cn(Cc3ccc(F)cc3)c2cc1OC	-7	13*	2	nt	-5	-7
CCC(=O)c1ccc(OCC(=O)NCc2ccccc2CN2CCCC2)cc1	-3	0	-4	i	nt	nt
c1ccc(CN2c3ccccc3-c3nc4ccccc4n3C2c2ccccn2)cc1 (stereo not given)	7	-8	14	nt	nt	nt
CN1CC=C(c2ccccc2)N(c2ccc(Cl)cc2)C1=O	nt	1	nt	nt	nt	nt
CC(=Nc1ccc(Cl)cc1N)c1c(O)cc(C)oc1=O	nt	-1	nt	nt	nt	nt
COCCCn1c(C(=O)NCCN2CCOCC2)cc2c(=O)n3cccc(C)c3nc21	-3	15*	-7	nt	38*	28*	K7 EDANS ctr=>70
CC1(C)CC(=O)C2=C(C1)c1c(ccc3ccccc13)NC2c1ccc(OCC(=O)O)cc1 (stereo not given)	0	36*	4	nt	23*	18*	K7 EDANS ctr=>23
CCN(CC(=O)Nc1c(C(=O)OC)[nH]c2ccc(Cl)cc12)c1ccc2c(c1)OCO2	-4	1	-3	i	nt	nt
CCc1cc2c(COC(=O)c3cccc(S(C)(=O)=O)c3)cc(=O)oc2cc1O	-18	508*	-22	nt	568*	559*
CN(C)/C=N/c1nc2nccc(-c3cccs3)n2n1	-4	85*	-1	i	67*	79*
Cc1c(OC(C)C(=O)NCCN2CCOCC2)ccc2c3c(c(=O)oc12)CCC3 (stereo not given)	4	-27	7	nt	nt	nt
SMILES	proCasp3 act	proKLK7 act	procasp7 counter	Neddyl block	proKLK7 act conf	EDANS-DABCYL int	others
Cc1cccc(C(=O)Nc2cc(S(=O)(=O)N3CCOCC3)ccc2N2CCCCC2)c1	8	0	13	i	nt	nt
COC(=O)c1ccccc1NC1CC(=O)N(c2c(C)cccc2C)C1=O (stereo not given)	-2	88*	-6	nt	48*	49*
C=CCNc1oc(/C=C/c2ccccc2)nc1C#N	3	46*	5	i	66*	68*
C=C(C)Cn1c2ccc(NC(=O)NCCc3ccccc3)cc2c(=O)n1C	nt	27*	nt	nt	8	20*
O=C(C1CCCN1S(=O)(=O)c1cccc2ccccc12)N1CCN(c2ccccc2)CC1 (stereo not given)	nt	0	nt	nt	nt	nt
CC1(C)CC(=O)c2cc(OCC(=O)O)ccc2O1	-6	14*	-1	nt	42*	48*
CCc1ccccc1NC(=O)CSc1nc2n[nH]c(C)c2c(=N)n1-c1ccc(OC)cc1	nt	31*	nt	i	20*	16*	K7 EDANS ctr=3.3*
c1cc(-c2ccc(N3CCOCC3)cc2)n2cnnc2c1	nt	67*	nt	nt	69*	67*
O=C1c2ccccc2NC(c2ccccc2)N1CCCN1CCOCC1 (stereo not given)	2	15*	4	nt	12	10*
Cc1cccc(-n2c3nc(=O)[nH]c(=O)c-3cc3c(C)nn(-c4ccccc4)c32)c1C	6	14*	7	nt	46*	58*
O=S(=O)(Nc1nc2ccccc2nc1NCC1CCCO1)c1cccs1 (stereo not given)	-4	1	-10	i	nt	nt
N#CC1=C(N)Oc2cc(N)ccc2C1c1cccnc1 (stereo not given)	-11	1	-11	i	nt	nt
O=[N+]([O-])c1ccccc1/C=C/C1Nc2cccc3cccc(c23)N1	nt	0	nt	nt	nt	nt
CCCn1c(/C=C/c2cc[n+](C)cc2)nc2ccccc21	-3	50*	-5	i	61*	72*
COc1cc(/C=C/c2cc[n+](C)cc2)ccc1OCC(=O)Nc1ccccc1	0	24*	-8	i	28*	25*
Cc1ccc(C=Nc2ccccc2C(N)=O)cc1	2	19*	3	nt	40*	31*	K7 EDANS ctr=>70
Cc1ccc(-c2cc(-c3nnc(SCC(=O)Nc4nccs4)n3N)[nH]n2)cc1	nt	0	nt	nt	nt	nt
COC(=O)C(OC(=O)c1ccccc1)C(C)Br (stereo not given)	3	0	1	i	nt	nt
CC(=O)Nc1c2c3c(cccc3n(C)c1=O)C(=O)c1ccccc1-2	2	23*	-3	i	23*	21*
